Source: publication PMC7814465 (Cell reports, 2020)
Primed or numbered codes have the meaning given here. Ends that are not written are not given here. FITC′ = fluorescein isothiocyanate

Assays:
[1] = tested on: NTRs (importins) from HeLa cytosol; experiment: Pull-down from HeLa cytosol with biotinylated DPR, NTRs; format: binding; details: immobilized biotinylated peptide, western blot
Outline: (§1)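 It was cleared at 21,000 g, 4°C. Cytosol was incubated under physiological buffer conditions with biotinylated DPR peptides immobilized on ovalbumin-blocked streptavidin beads, and bound NTRs were detected by western blot.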

GST-GR25 / TDP-43 = experiment: Sedimentation of GST-GR25 with TDP-43 and NTRs; format: biochemical; details: anti-GST western blot, three independent experiments
Outline: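 1 µM TDP-43-MBP-His was Tev-cleaved (20 µg/ml His-Tev, 60 min, 30°C) with or without equimolar GST-tagged DPR and/or NTRs. Samples were centrifuged 15 min at 21,000 g, 4°C. Equal volumes of supernatant and pellet were analysed by anti-GST western blot.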

TNPO1 (His-TNPO1) = experiment: SDD-AGE oligomer formation, TNPO1; format: biochemical; details: 10-fold molar excess: 2 μM importin, 20 μM TMR-DPR, pH 7.5, 200 mM NaCl, 1 h RT
Impα3 (His-Impα3) = experiment: SDD-AGE oligomer formation, Impα3; format: biochemical, rat; details: 10-fold molar excess: 2 μM importin, 20 μM TMR-DPR, pH 7.5, 200 mM NaCl, 1 h RT
[2] = tested on: TDP-43 (TDP-43-Tev-MBP/MBP-Tev-TDP-43-GFP); experiment: TDP-43 condensate formation with DPRs, microscopy; format: biochemical; details: TMR-labeled DPR, equimolar (1x) or two-fold (2x), 2 μM TDP-43/TDP-43-GFP, Tev cleavage, 200 mM NaCl, pH 7.5
Outline: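 Size-exclusion-purified TDP-43-MBP-His (2 μM) was mixed with substoichiometric MBP-TDP-43-GFP-His (1:4–1:5). Condensates were imaged by laser scanning confocal microscopy.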

Imp7 = experiment: Pull-down from HeLa cytosol, Imp7; format: binding; details: biotinylated peptide, western blot
Outline: (§2)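 Biotin-DPR bait (5 μg per 10 μl beads) immobilised overnight with 2 mg/ml ovalbumin. Prey bound in B-buffer with 2 mg/ml BSA, washed without BSA, eluted in 2× SDS loading buffer. Two independent replicates.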

Impβ = experiment: Pull-down from HeLa cytosol, Impβ; format: binding; details: biotinylated peptide, western blot
Outline: as §2

Impα3 [3] = experiment: Pull-down from HeLa cytosol, Impα3; format: binding; details: biotinylated peptide, western blot
Outline: as §2

TNPO1 = target: T1, TNPO1 (Homo sapiens, UniProt Q92973); experiment: Pull-down from HeLa cytosol, TNPO1; format: binding; details: biotinylated peptide, western blot
T1 sequence (Q92973 1-898): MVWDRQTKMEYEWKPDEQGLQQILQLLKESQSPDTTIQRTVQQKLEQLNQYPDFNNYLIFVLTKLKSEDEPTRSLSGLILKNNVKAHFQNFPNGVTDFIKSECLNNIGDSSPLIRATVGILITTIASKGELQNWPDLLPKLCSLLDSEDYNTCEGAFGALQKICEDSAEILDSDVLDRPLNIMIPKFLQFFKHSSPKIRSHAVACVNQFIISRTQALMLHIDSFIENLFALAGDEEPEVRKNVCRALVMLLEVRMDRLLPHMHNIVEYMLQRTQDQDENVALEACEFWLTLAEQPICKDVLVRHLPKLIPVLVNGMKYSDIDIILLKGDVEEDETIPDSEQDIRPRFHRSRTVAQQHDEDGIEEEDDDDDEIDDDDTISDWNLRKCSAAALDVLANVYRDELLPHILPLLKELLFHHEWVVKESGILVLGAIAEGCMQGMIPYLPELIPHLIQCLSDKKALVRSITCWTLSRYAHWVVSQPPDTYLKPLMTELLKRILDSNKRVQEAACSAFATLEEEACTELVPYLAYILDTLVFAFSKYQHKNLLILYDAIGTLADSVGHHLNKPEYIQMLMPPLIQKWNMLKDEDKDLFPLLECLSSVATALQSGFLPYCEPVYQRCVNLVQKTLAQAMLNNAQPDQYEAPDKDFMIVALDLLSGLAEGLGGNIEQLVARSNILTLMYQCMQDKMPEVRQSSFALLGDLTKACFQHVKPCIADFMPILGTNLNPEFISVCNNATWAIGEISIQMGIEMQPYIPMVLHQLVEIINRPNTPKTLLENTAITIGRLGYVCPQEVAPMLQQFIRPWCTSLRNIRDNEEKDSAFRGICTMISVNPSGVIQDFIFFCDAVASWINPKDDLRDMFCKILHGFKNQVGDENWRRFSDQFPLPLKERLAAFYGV
Outline: as §1

TNPO3 = experiment: Pull-down from HeLa cytosol, TNPO3; format: binding; details: biotinylated peptide, western blot
Outline: as §1

Impα3 [4] = experiment: Pull-down with purified Impα3; format: binding, rat; details: biotinylated peptide, purified Impα3, pH 7.5, 200 mM NaCl
Outline: (§3)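 Streptavidin beads were blocked with 20 mg/ml ovalbumin, then loaded overnight with 5 µg biotinylated DPR peptide per reaction. 5 µg purified prey protein was added in 50 mM Tris pH 7.5, 200 mM NaCl, 1 mM MgCl2, 5% glycerol, 2 mM DTT, 2 mg/ml BSA. After washes, bound protein was eluted in SDS loading buffer and analysed by SDS-PAGE with Sypro-Ruby staining. Two independent replicates.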

Impα1 = experiment: Pull-down with purified Impα1; format: binding; details: biotinylated peptide, purified Impα1, Figure S1E
Outline: as §3

[5] = tested on: Impβ (His-S-Impβ, in the absence of Impα); experiment: Sedimentation assay, Impβ alone; format: biochemical
Outline: (§4)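 Protein was 1 µM purified NTR alone, or 500 nM Impα with 500 nM Impβ. Samples were centrifuged 15 min at 21,000 g, 4°C. Equal volumes of supernatant and pellet were analysed by SDS-PAGE with Sypro-Ruby stain or western blot.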

CRM1 = experiment: Sedimentation assay, CRM1; format: biochemical
Outline: as §4

[6] = tested on: nuclear import of GCR2-GFP2-cNLS in HeLa cells; experiment: Hormone-induced nuclear import assay, cNLS reporter; format: cell-based; details: 10 µM TMR-GR25, 2 h; three independent experiments, 14-61 cells
Outline: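 HeLa cells were passaged at least twice in DMEM with 10% dialyzed FBS and expressed the GCR2-GFP2-MBP-cNLS reporter. They were pre-incubated 2 h with 10 µM TMR-labeled DPR peptide added once to serum-free imaging medium. Import was induced with 5 µM (final) dexamethasone, and spinning-disk live imaging ran 40–50 min at 2.5-min intervals. Only peptide-positive cells were quantified. N/C ratio is given as mean ± SEM of three experiments, with area under the curve compared by unpaired t test.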

[7] = tested on: GCR2-GFP2 reporter in HeLa cells; experiment: Diffusion of reporter without NLS into nucleus; format: cell-based; details: 10 µM TMR-GR25, 2 h; three independent experiments, 43-102 cells
[8] = tested on: GCR2-GFP2 reporter in cytoplasm; experiment: FRAP of cytoplasmic GCR2-GFP2 reporter; format: cell-based; details: 10 µM GR25, 2 h, dexamethasone; 34-38 cells, two independent experiments
GAPDH in HeLa cytosol = experiment: Sedimentation assay from HeLa cytosol, GAPDH; format: biochemical; details: highest GR/PR concentrations
Impb = details: FRET sensors and bead Halo assays; ref Hayes et al., 2019; cited from earlier work
TNPO1 (TEV-cleaved) = target: T2, TNPO1 (TEV-cleaved) (UniProt Q92973 1-898); experiment: fluorescence polarisation
T2 sequence (looked up): T1 sequence (Q92973 1-898)

[9] = 10-fold molar excess of TMR-labeled DPR, n = 3
[10] = extremely high concentrations (up to 40x)

Molecule: GP25: non-charged control DPR (GPGPGPGPGPGPGPGPGPGPGPGPGPGPGPGPGPGPGPGPGPGPGPGPGP; not fully specified; also: biotin, position not given here)
- binding in pull-down [1]: not to the non-charged control DPR GP25

Molecule: GST-GR25: recombinant GST fusion of GR25
- solubility of GST-GR25 (GST-GR25 / TDP-43; absence of TDP-43): completely soluble
- solubility of GST-GR25 (GST-GR25 / TDP-43; presence of cleaved TDP-43): moved efficiently into the pellet fraction

Molecule: TMR-GR25: tetramethylrhodamine (TMR)-labeled GR25 (GRGRGRGRGRGRGRGRGRGRGRGRGRGRGRGRGRGRGRGRGRGRGRGRGR; also: TMR label, position not given here)
- oligomer formation of TNPO1 (SDS-resistant) (TNPO1 (His-TNPO1)): oligomer formation
- oligomer formation of Impα3 (SDS-resistant) (Impα3 (His-Impα3)): oligomer formation

Molecule: TMR-PR25: tetramethylrhodamine (TMR)-labeled PR25 (PRPRPRPRPRPRPRPRPRPRPRPRPRPRPRPRPRPRPRPRPRPRPRPRPR; also: TMR label, position not given here)
- oligomer formation of TNPO1 (SDS-resistant) (TNPO1 (His-TNPO1)): oligomer formation
- oligomer formation of Impα3 (SDS-resistant) (Impα3 (His-Impα3)): oligomer formation

Molecule: poly-GP: non-charged DPR species; in the experiments GP25 (GPGPGPGPGPGPGPGPGPGPGPGPGPGPGPGPGPGPGPGPGPGPGPGPGP; not fully specified; also: biotin, position not given here) [reference compound]
- oligomer formation of TNPO1 (SDS-resistant) (TNPO1 (His-TNPO1)): not poly-GP
- oligomer formation of Impα3 (SDS-resistant) (Impα3 (His-Impα3)): not poly-GP
- TDP-43 condensate formation [2]: no effect

Molecule: poly-GR: arginine-rich dipeptide repeat protein species; in the experiments mostly GR25
- binding in pull-down (Imp7): bound equally to both poly-GR and poly-PR
- binding in pull-down (Impβ): bound equally to both poly-GR and poly-PR
- binding in pull-down (Impα3 [3]): bound equally to both poly-GR and poly-PR
- binding in pull-down (TNPO1): bound preferentially to poly-GR
- binding in pull-down (TNPO3): bound preferentially to poly-GR
- direct binding in pull-down (Impα3 [4]): preferentially to poly-GR
- direct binding in pull-down (Impα1): preferentially to poly-GR
- solubility of Impβ [5, 9]: remained mainly soluble
- precipitation of Impβ, titration [5, 10]: only partial or no precipitation
- solubility of CRM1 (CRM1; [9]): remained mainly soluble
- precipitation of CRM1, titration (CRM1; [10]): only partial or no precipitation
- oligomer formation of TNPO1 (SDS-resistant) (TNPO1 (His-TNPO1)): SDS-resis-tant oligomers
- oligomer formation of Impα3 (SDS-resistant) (Impα3 (His-Impα3)): SDS-resis-tant oligomers
- nuclear import of cNLS reporter (N/C ratio) [6]: reduced nuclear import
- diffusion of reporter without NLS into nucleus (N/C ratio) [7]: only mildly affected
- mobility of GCR2-GFP2 reporter in cytoplasm (FRAP) [8]: unchanged
- TDP-43 condensate formation [2]: formation of condensates
- precipitation of GAPDH from HeLa cytosol (GAPDH in HeLa cytosol): not precipitated
- direct binding to Impb in vitro (Impb): direct binding

Molecule: {FITC′}-PRPRPRPRPRPRPRPRPRPRPRPRPRPRPRPRPRPRPRPRPRPRPRPRPR [FITC-PR25]
- Kd (TNPO1 (TEV-cleaved)): ~200 nM

Molecule: {FITC′}-GRGRGRGRGRGRGRGRGRGRGRGRGRGRGRGRGRGRGRGRGRGRGRGRGR [FITC-GR25]
- Kd (TNPO1 (TEV-cleaved)): ~200 nM
